NPY Y1 blocker – NPY-Y1 (human) receptor antagonism | P25929 | HEK293-CNG Y1 cells, membrane potential fluorescence; NPY at EC95, then isoproterenol | inhibition, % at 3.6 µM | 200,000 tested, 1% active;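 active = inhibition above the campaign mean inhibition of all tested compounds plus 3 SD, cut at about 20% in these data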;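 note: 0% = DMSO wells given NPY plus isoproterenol and 100% = isoproterenol alone without NPY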
Target sequence (P25929 whole entry, looked up): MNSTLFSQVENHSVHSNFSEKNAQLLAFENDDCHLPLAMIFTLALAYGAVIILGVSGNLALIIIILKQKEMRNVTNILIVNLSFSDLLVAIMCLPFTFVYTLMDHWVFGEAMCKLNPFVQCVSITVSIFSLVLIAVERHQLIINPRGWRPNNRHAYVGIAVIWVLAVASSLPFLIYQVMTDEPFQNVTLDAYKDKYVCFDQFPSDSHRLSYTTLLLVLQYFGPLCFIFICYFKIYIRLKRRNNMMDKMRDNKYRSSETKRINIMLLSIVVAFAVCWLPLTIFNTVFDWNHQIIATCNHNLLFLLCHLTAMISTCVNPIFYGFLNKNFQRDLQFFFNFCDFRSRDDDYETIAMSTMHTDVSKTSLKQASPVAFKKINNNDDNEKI
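Test system: HEK293 cells co-expressing NPY Y1 receptor and cyclic-nucleotide gated channel; Also added: NPY (25 nM), isoproterenol (1 µM), Ro 20-1724 (25 µM); Compound dosing: one concentration, 3.6 µM, in 0.4% DMSO; Timing: dye 3 h, compound 60 min room temperature, stimulation 45 min; Technique: Membrane-potential fluorescent dye readout.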
Insulin prom inh – TRM-6 insulin promoter activity inhibition; TRM-6 cells, insulin promoter-eGFP reporter, imaging; reporter expression induced with tamoxifen; AID 1273; inhibition, % at 2 µM; 130,000 tested, 0.9% active;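 active = inhibition above the mean plus 3 SD, with well images judged a real hit on visual review, cut at about 60% in these data, passing the limit was not always enough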
NPY1 pot ag – potentiators or agonists of human neuropeptide Y receptor Y1; NPY-Y1 expressing cells, potentiator/agonist activation; activation, % at 3.6 µM; 220,000 tested, 0.37% active; AID 1304; in the data active = activation above about 33%, passing the limit was not always enough;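 note: cells stimulated with NPY at EC10 then isoproterenol at EC100; 0% = low agonist plus stimulus and 100% = saturating agonist plus stimulus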
NPY2 pot ag – potentiates or activates human NPY-Y2 receptor | P49146 | cells expressing NPY-Y2, potentiator/agonist read-out | activation, % at 3.6 µM | 220,000 tested, 0.45% active | AID 1359; in the data active = activation above about 27%;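 note: cells stimulated with NPY near EC25 plus isoproterenol at EC100; 0% = vehicle plus submaximal agonist and 100% = vehicle plus saturating agonist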
NPY-Y2 antag – antagonists of human neuropeptide Y receptor Y2 | inhibition, % at 2.7 µM | 140,000 tested, 0.99% active | NPY-Y2 expressing cells, antagonist mode | P49146; in the data active = inhibition above about 17%;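 note: 0% = vehicle with agonist challenge and 100% = reference antagonist with challenge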
RAM network inh – yeast RAM network inhibition; S. cerevisiae dse1pr::URA3 reporter, 5-FOA growth OD615, 2 d; analog-sensitive cbk1-as2 kinase mutant strain; inhibition, % at 50 µM; 190,000 tested, 1.8% active; AID 868;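 active = inhibition above a set limit, 3 SD over mean compound inhibition, cut at about 8.4% in these data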;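 note: 0% = DMSO-only wells with no growth and 100% = 10 µM 1-NA-PP1 full growth; inhibition rescues growth on 5-FOA so higher OD means more RAM inhibition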
* = called active by the depositor; · = no result given. An excerpt weighted towards active compounds, which were near 3.8% of everything screened.

SMILES	NPY Y1 blocker	Insulin prom inh	NPY1 pot ag	NPY2 pot ag	NPY-Y2 antag	RAM network inh
CC(C)(CO)CNC(=O)c1ccc(OC2CCN(C(=O)C3CC3)CC2)cc1	2	·	17	0	·	-1
CCCCC(=O)OCC(=O)Nc1cccc(S(=O)(=O)NC2=NCCCCC2)c1	1	-17	4	1	·	1
COC(=O)c1ccc(NC(=S)NC2c3ccccc3CC2O)cc1 (centres undefined)	-5	·	10	5	·	5
CCN1C(=O)/C(=C/N2CC(C)CC(C)C2)SC1=S (centres undefined)	2	·	-1	10	1	9.7*
C=CCOc1ccc2c(c1)c(=O)cc(C(=O)O)n2CC	·	·	-6	7	·	·
OC1(c2ccccc2)Cc2cccc[n+]2C1c1ccccc1 (centres undefined)	·	·	10	-20	·	·
O=C(c1cncc(Br)c1)N1CCc2ccccc2C1	1	86*	-10	0	2	0
COc1cc(C(=O)Nc2cccc(-c3nnc(-c4ccco4)o3)c2)ccc1OC(C)=O	3	·	13	9	·	4
COc1ccc(CSc2nnc(Cc3sc(-c4ccccc4)nc3-c3ccccc3)o2)cc1	15	-12	-47	-24	6	9.6*
Cc1ccc(-n2cc(C(=O)c3ccc4ccccc4c3O)cn2)cc1	0	11	-20	1	16	8.5*
CCOC(=O)c1ccc(NC(=S)NCCc2ccccc2F)cc1	5	·	-3	-2	·	1
Cc1c(Nc2ncnc3c2cnn3-c2ccccc2)c(=O)n(-c2ccccc2)n1C	-3	10	-14	0	-1	5
COc1ccc(Nc2ccc3c(c2)=NC2(CCCCC2)[N+]=3[O-])cc1	-14	·	26	25	-3	8.9*
Cn1c(=O)oc2cc(S(=O)(=O)N3CCC(C(=O)NCCc4ccccc4)CC3)ccc21	·	·	3	8	·	·
Cc1ccc(/C=C/c2nc3ccccc3c(=O)n2CCc2ccccc2)cc1	-1	·	4	6	4	10*
CCOC(=O)Cn1c(=NC(=O)c2nc3ccccc3s2)sc2cc(S(N)(=O)=O)ccc21	0	-12	2	2	-1	10*
C/C(=N\OC(=O)NC1CCCCC1)c1sc(-c2ccccc2)nc1C	5	·	-8	-36	8	10*
COc1cc(NS(=O)(=O)c2ccc(NC(=S)NC(=O)/C=C/c3ccc(OC)c(OC)c3)cc2)ncn1	2	·	-4	-6	·	6
O=C(CSCc1cnn(-c2ccccc2)c1-n1cccc1)NCc1ccc2c(c1)OCO2	8	7	6	-6	4	11*
COc1ccccc1OCCOc1ccc(C(=O)c2ccccc2)cc1	9	13	-13	-16	7	10.0*
Nc1nonc1C(=O)NCCNCc1cc(Br)ccc1OCc1ccc(F)cc1	14	·	-39	-7	15	2
Fc1ccccc1CSc1nc2ccccc2[nH]1	6	74*	-3	-9	5	2
Cc1ccc(C2NC(=NCc3ccccc3)Nc3nc(C)cc(=O)n32)cc1 (centres undefined)	·	·	18	-1	·	·
Fc1c(F)c(F)c(CSc2nc3ccccc3[nH]2)c(F)c1F	1	74	3	8	2	2
O=C1/C(=C\c2ccc(Br)o2)SC(=Nc2ccccc2)N1c1ccccc1	-1	-26	8	7	-4	11*
SMILES	NPY Y1 blocker	Insulin prom inh	NPY1 pot ag	NPY2 pot ag	NPY-Y2 antag	RAM network inh
CSc1nc2cc(F)c(F)cc2n1C	0	86*	9	3	3	0
COc1ccc(CN(C(=S)Nc2ccccc2)C2CC(=O)N(c3ccc(F)cc3)C2=O)cc1 (centres undefined)	-17	0	12	19	-3	4
Oc1ccc(N=Nc2n[nH]c(-c3ccc(Br)cc3)n2)cc1	3	-3	3	-5	-2	8.8*
CC1CCCN(C2=C(Cl)C(=O)N(c3cccc(Cl)c3)C2=O)C1 (centres undefined)	6	-6	-7	-7	3	10*
O=C(Cn1nnc(-c2cccs2)n1)N1c2ccccc2Sc2ccc(C(F)(F)F)cc21	5	80*	9	7	13	3
CCc1nc(Nc2ccc3c(c2)OCCO3)c2oc3ccccc3c2n1	7	86*	-6	-4	4	7
COc1ccc(C(=O)/C=C/c2cccs2)c(OC(=O)c2cccc([N+](=O)[O-])c2)c1	8	·	-14	-21	2	9.3*
Cc1noc(C)c1C(=O)OCC(=O)Nc1cc(Cl)ccc1Oc1ccccc1	23*	-77	-20	-16	22*	11*
C/C(=N/NC(=O)CC1N=C(Cc2ccccc2)NNC1=O)c1cccnc1 (centres undefined)	-1	·	12	1	·	1
O=C(CSc1c(F)c(F)cc(F)c1F)Nc1ccc(C2SCCS2)cc1	·	·	-8	4	·	·
Cc1nn(C)c(C)c1CNC(=O)/C=C/c1ccccc1F	16	71*	5	-9	2	2
O=[N+]([O-])c1ccc(Oc2ccc(S(=O)(=O)Nc3ccccc3)cc2)cc1	-3	14	-3	-3	3	9.8*
Cc1ccc(-n2c(=O)[nH]cc(C(=O)Nc3ccc4c(c3)OCCO4)c2=O)cc1C	2	86*	-11	-10	5	2
Cc1nc(S(=O)(=O)Cc2ccccc2Cl)nc2c1CCC2	6	73*	7	10	·	0
COc1ccc(CCN(C(=S)Nc2ccccc2)C2CC(=O)N(c3ccccc3)C2=O)cc1 (centres undefined)	-2	-30	37	37*	-4	3
O=C(NCC1CCCO1)c1ccccc1 (centres undefined)	6	3	11	13	4	0
CN(C)S(=O)(=O)c1cccc(NC(=S)NCCCn2ccnc2)c1	4	33	-11	5	·	1
O=C(O)/C=C/C(=O)NCc1csc2ccccc12	·	·	3	-14	·	·
CCn1ncc(/C=N/NS(=O)(=O)c2ccc(Cl)cc2)c1C	2	-6	7	-10	0	0
NC(=O)C1(N2CCCCC2)CCN(C(=S)NC2CCCC2)CC1	0	·	-11	-5	·	2
COc1cc(S(=O)(=O)N(CCc2ccccc2)Cc2cccs2)ccc1-n1cnnn1	7	-56	0	8	4	9.1*
Cc1ccc(S(=O)(=O)Nc2cccc3ncccc23)s1	-4	·	-13	-13	1	0
CCOC(=O)c1c(NC(C)=O)sc2c(OC)c(Br)ccc12	2	-14	-33	2	3	5
O=C1CN=CN=CN1c1ccc(Cl)cc1Cl	1	·	2	-8	4	0
Cc1cccc(OCCCC(=O)NCC(=O)Nc2cccc(C)c2C)c1	5	-36	-4	-22	·	2
C=CCn1c(COc2ccc(Cl)cc2)nnc1SCC(=O)c1c(N)n(C)c(=O)n(C)c1=O	1	·	-5	2	·	4

High-throughput results as filed in PubChem.
